Measured values from publication PMC2854012 (Cancer chemotherapy and pharmacology, 2009).
pIC50: −log10 of the molar value. “Also recorded” adds a separate entry of the source.

What was measured:
[1] = system: insulin-stimulated glucose transport; details: cited from earlier work
protein kinase C = details: cited from earlier work
[2] = system: patients with refractory neoplasms; details: cited from earlier work
[3] = Plasma pharmacokinetics of UCN-01 in patients; format: in vivo, human
Outline: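 Heparinized blood drawn in cycle 1 before dosing, 12, 24, 48 and 72 h after infusion start, and 12, 24 and 48 h after infusion end. Cycle 2 sampled pre-dose, at 36 h and 24 h post-end. Plasma spun 1200 x g, 5 min, 4°C, stored -80°C; assayed by HPLC-UV. Noncompartmental analysis: Cmax by inspection; λz from ≥3 terminal points; t1/2 = 0.693/λz; linear-trapezoidal AUC extrapolated by Ct/λz; CL = dose/AUC.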

[4] = system: patients with advanced malignancies; assay: Phase I safety and toxicity, DLT and MTD of UCN-01 with prednisone; format: in vivo, human
Outline: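 Open-label single-arm escalation with 3-6 patients per level. Test compound by continuous IV infusion, 72 h (days 3-5) in cycle 1, then 36 h from day 3; levels 17, 24, 34 mg/m2/24 h. Oral glucocorticoid 60 mg/m2/day, days 1-5; 28-day cycles. Graded by NCI CTC v2.0. DLT: grade 3-4 non-hematologic (separate hyperglycemia rules), grade 4 granulocytopenia or thrombocytopenia. MTD: ≤1 of 6 with DLT.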

[5] = system: patients with advanced malignancies; assay: Tumor response by RECIST in the phase I trial of UCN-01 with prednisone; format: in vivo, human; details: 15 patients
Outline: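 Tumor response assessed radiographically every two cycles by RECIST. Patients received continuous IV test compound (72 h in cycle 1, 36 h thereafter) plus oral glucocorticoid 60 mg/m2/day on days 1-5, in 28-day cycles.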

[6] = 15 patients, 55 courses, with prednisone
[7] = drug-related adverse events, 15 patients, all dose levels

CN[C@@H]1C[C@H]2O[C@@](C)([C@@H]1OC)n1c3ccccc3c3c4c(c5c6ccccc6n2c5c31)C(=O)NC4 [Staurosporine]
effect on insulin-stimulated glucose transport [1]: inhibit insulin-stimulated glucose transport

CN[C@@H]1C[C@H]2O[C@@](C)([C@@H]1OC)n1c3ccccc3c3c4c(c5c6ccccc6n2c5c31)C(=O)N[C@@H]4O [UCN-01, 7-hydroxy staurosporine]
pIC50 (protein kinase C): 7.52 to 8.40
toxicity at the dose level above the single-agent MTD ([2]; 159 mg/m^2 over 72 h): grade 4 hyperglycemia and vomiting
MTD, single agent, cycle 1 ([2]; over 72h, same schedule): 127.5 mg/m^2
duration of prolonged disease stabilization ([2]; patient with alk-positive anaplastic large-cell lymphoma): > 2.5 years
partial response ([2]; patient with melanoma): One partial response
"free" UCN-01 levels at the end of infusion ([2]; supernatant of ultracentrifuged plasma, 24 mg/m^2/day for 3 days): 200 to 600 nmol/L
MTD, single agent, subsequent cycles ([2]; total dose administered over 36 h): 63 mg/m^2
Clearance Mean ([3]; cycle 1, 72-h IV infusion, UCN-01 17 mg/m^2/24 h, with prednisone): 5.4 mL/h/m^2
Clearance Mean ([3]; cycle 1, 72-h IV infusion, UCN-01 24 mg/m^2/24 h, with prednisone): 3.1 mL/h/m^2
Clearance Mean ([3]; cycle 1, 72-h IV infusion, UCN-01 34 mg/m^2/24 h, with prednisone): 4.2 mL/h/m^2
half-life ([3]; human, plasma, intravenous, half-life, at the MTD, with prednisone): ~18.8 days
Cmax ([3]; human, plasma, intravenous, mean Cmax, at the MTD, with prednisone): ~12000 ng/mL
AUC(0-inf) ([3]; human, plasma, iv, AUCinf Mean, cycle 1, 72-h IV infusion, UCN-01 17 mg/m^2/24 h, with prednisone): 3130 µg·h/mL
Cmax ([3]; human, plasma, iv, Cmax Mean, cycle 1, 72-h IV infusion, UCN-01 17 mg/m^2/24 h, with prednisone): 10000 ng/mL
clearance ([3]; range over all dose levels (17, 24 and 34 mg/m^2/24 h x 72 h)): 2.13−5.47 mL/h/m^2
cumulative toxicities [4, 6]: no cumulative toxicities
grade 4 adverse events [4, 6]: no grade 4 adverse events
patients developing some grade of hyperglycemia ([4]; 15 patients, with prednisone): All patients
MTD and recommended phase II dose, cycle 2 and beyond ([4]; CIV over 36 h, with prednisone 60 mg/m^2/day for 5 days every cycle): 36 mg/m^2/cycle
reduction in the maximum dose of UCN-01 that could be safely administered ([4]; combination with prednisone versus single agent on the same schedule): 44%
DLTs ([4]; dose level 2 (72 mg/m^2 total dose over 72 h for cycle 1 followed by 36 mg/m^2/cycle), six patients): without any DLTs
grade 3 hyperglycemia, patients ([4]; dose level 3 (102 mg/m^2 total dose over 72 h for cycle 1 followed by 51 mg/m^2/cycle)): three
DLT: grade 3 hypophosphatemia during cycle 1, patients ([4]; dose level 3 (102 mg/m^2 total dose over 72 h for cycle 1 followed by 51 mg/m^2/cycle), six patients): Two of the six patients
Anemia grade 2, No. of patients [4, 7]: 2 (1)
Headache grade 2, No. of patients [4, 7]: 2 (1)
Hyperglycemia grade 2, No. of patients [4, 7]: 2 (9)
Hypoalbuminemia grade 2, No. of patients [4, 7]: 2 (2)
Hyponatremia grade 3, No. of patients [4, 7]: 3 (1)
Hypophosphatemia grade 2, No. of patients [4, 7]: 2 (6)
Hypophosphatemia grade 3, No. of patients [4, 7]: 3 (4)
Leucopenia grade 2, No. of patients [4, 7]: 2 (1)
Leucopenia grade 3, No. of patients [4, 7]: 3 (1)
Neutropenia grade 2, No. of patients [4, 7]: 2 (1)
Rash/desquamation grade 2, No. of patients [4, 7]: 2 (1)
Visual (photophobia) grade 2, No. of patients [4, 7]: 2 (1)
MTD and recommended phase II dose, cycle 1 ([4]; total dose CIV over 72 h, with prednisone 60 mg/m^2/day for 5 days every cycle): 72 mg/m^2
GI toxicity ([4]; with prednisone): did not observe any significant GI toxicity
pulmonary toxicity ([4]; with prednisone): did not observe any pulmonary toxicity
patients with stable disease for longer than two cycles [5]: five
response as defined by RECIST criteria [5]: No objective responses; also recorded: None of the 15 patients had a response
